From ChEMBL document CHEMBL1154200, “Steroidal glycosides from Agave utahensis and their cytotoxic activity” (J Nat Prod, 2009)
≈ marks a conversion by molar mass, not a printed value. Calls of active or inactive are those of the source. The calls are words filed in the database; no cut-off is given here.

What was measured:
[1] = system: HL-60; test: Cytotoxicity against human HL60 cells at 10 ug/mL after 72 hrs by MTT assay
[2] = system: HL-60; test: Induction of apoptosis in human HL60 cells assessed as caspase-3 activation at 20 ug/ml after 6 hrs; format: functional, cell-based
Outline: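 HL-60 cells (2 × 10^6) treated 6 h at 37 °C at 0, 10 or 20 µg/mL, with 10 µg/mL etoposide as reference, then lysed on ice. Lysate equivalent to 200 µg protein mixed with reaction buffer containing DEVD-pNA. Incubated 2 h at 37 °C, released pNA read at 405 nm. Mean ± SE of triplicates.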

[3] = system: HL-60; test: Cytotoxicity against human HL60 cells after 72 hrs by MTT assay; format: functional, cell-based; settings: HL-60, 72 h
Outline: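 HL-60 cells kept in RPMI 1640 with heat-inactivated 10% FBS, penicillin and streptomycin. Seeded at 4 × 10^4 cells/mL and preincubated 24 h at 37 °C in air/CO2 (19:1). Sample added in EtOH-H2O (1:1) to final 0.1-10 µg/mL, vehicle alone in controls. Incubated 72 h more, growth read by modified MTT (Sargent and Taylor). IC50 taken from dose-response curve. Triplicate.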

[4] = system: HL-60; test: Induction of apoptosis in human HL60 cells by morphology study; format: functional, cell-based
[5] = system: HL-60; test: Induction of DNA fragmentation in human HL60 cells at 20 ug/ml after 18 hrs by agarose gel electrophoresis; format: functional, cell-based
Outline: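 HL-60 cells treated 18 h at 37 °C at 0, 10 or 20 µg/mL, with 10 µg/mL etoposide as reference. Genomic DNA extracted from 2 × 10^6 cells by kit with RNase A step. Run on 2% agarose in 40 mM Tris-acetate (pH 7.4) at 50 V for 1 h. Ladder pattern viewed under UV.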

Row | Compound | Activity [1] | IC50 [3] [µg/mL] | Activity [4] | other results
1 | C[C@@H]1CC[C@@]2(OC1)O[C@H]1C[C@H]3[C@@H]4CC[C@@H]5C[C@@H](O[C@@H]6O[C@H](CO)[C@H](O[C@@H]7O[C@H](CO)[C@@H](O)[C@H](O)[C@H]7O[C@@H]7O[C@H](CO)[C@@H](O)[C@H](O)[C@H]7O)[C@H](O)[C@H]6O)[C@@H](O)C[C@]5(C)[C@H]4CC[C@]3(C)[C@H]1[C@@H]2C | inactive |  |  | 
2 | C[C@@H]1CC[C@@]2(OC1)O[C@H]1C[C@H]3[C@@H]4CC[C@@H]5C[C@@H](O[C@@H]6O[C@H](CO)[C@H](O)[C@H](O[C@@H]7O[C@H](CO)[C@@H](O)[C@H](O)[C@H]7O)[C@H]6O)CC[C@]5(C)[C@H]4CC(=O)[C@]3(C)[C@H]1[C@@H]2C | inactive |  |  | 
3 | C[C@@H]1CC[C@@]2(OC1)O[C@H]1C[C@H]3[C@@H]4CC[C@@H]5C[C@@H](O[C@@H]6O[C@H](CO)[C@@H](O[C@@H]7O[C@H](CO)[C@@H](O)[C@H](O)[C@H]7O)[C@H](O)[C@H]6O)[C@@H](O)C[C@]5(C)[C@H]4CC[C@]3(C)[C@H]1[C@@H]2C | inactive |  |  | 
4 | C[C@@H]1CC[C@@]2(OC1)O[C@H]1C[C@H]3[C@@H]4CC[C@@H]5C[C@@H](O[C@@H]6O[C@H](CO)[C@H](O[C@@H]7O[C@H](CO)[C@@H](O)[C@H](O)[C@H]7O[C@@H]7O[C@H](CO)[C@@H](O)[C@H](O)[C@H]7O)[C@H](O)[C@H]6O)CC[C@]5(C)[C@H]4CC[C@]3(C)[C@H]1[C@@H]2C |  | 4.9 (≈ 5.43 µM) | Active | Activity [2]: Active
5 | C[C@@H]1CC[C@@]2(OC1)O[C@H]1C[C@H]3[C@@H]4CC[C@@H]5C[C@@H](O[C@@H]6O[C@H](CO)[C@@H](O[C@@H]7O[C@H](CO)[C@@H](O)[C@H](O)[C@H]7O)[C@H](O)[C@H]6O)CC[C@]5(C)[C@H]4CC(=O)[C@]3(C)[C@H]1[C@@H]2C | inactive |  |  | 
6 | C[C@@H]1CC[C@@]2(OC1)O[C@H]1C[C@H]3[C@@H]4CC[C@@H]5C[C@@H](O[C@@H]6O[C@H](CO)[C@H](O[C@@H]7O[C@H](CO)[C@@H](O)[C@H](O)[C@H]7O)[C@H](O)[C@H]6O[C@@H]6O[C@H](CO)[C@@H](O)[C@H](O)[C@H]6O)[C@@H](O)C[C@]5(C)[C@H]4CC[C@]3(C)[C@H]1[C@@H]2C | inactive |  |  | 
7 | C[C@@H]1CC[C@@]2(OC1)O[C@H]1C[C@H]3[C@@H]4CC[C@@H]5C[C@@H](O[C@@H]6O[C@H](CO)[C@@H](O[C@@H]7O[C@H](CO)[C@@H](O)[C@H](O)[C@H]7O)[C@H](O)[C@H]6O)CC[C@]5(C)[C@H]4CC[C@]3(C)[C@H]1[C@@H]2C |  | 4.9 (≈ 6.61 µM) | Active | Activity [2]: Active; Activity [5]: Active
8 | CO[C@]1(CC[C@@H](C)CO[C@@H]2O[C@H](CO)[C@@H](O)[C@H](O)[C@H]2O)O[C@H]2C[C@H]3[C@@H]4CC[C@@H]5C[C@@H](O[C@@H]6O[C@H](CO)[C@@H](O[C@@H]7O[C@H](CO)[C@@H](O)[C@H](O)[C@H]7O)[C@H](O)[C@H]6O)CC[C@]5(C)[C@H]4CC[C@]3(C)[C@H]2[C@@H]1C | inactive |  |  | 
9 | C[C@@H]1CC[C@@]2(OC1)O[C@H]1C[C@H]3[C@@H]4CC[C@@H]5C[C@@H](O[C@@H]6O[C@H](CO)[C@H](O)[C@H](O[C@@H]7O[C@H](CO)[C@@H](O)[C@H](O)[C@H]7O)[C@H]6O)CC[C@]5(C)[C@H]4CC[C@]3(C)[C@H]1[C@@H]2C |  | 7 (≈ 9.45 µM) | inactive | 
